Hits are enriched below; roughly 0.72% of the tested compounds scored in any of these assays.
AI-2 QS modul: Vibrio harveyi AI-2 quorum sensing modulators, primary screen, JMH597 strain, luminescence/OD600 ratio. Vibrio harveyi JMH597 AI-2 luminescence/OD600 ratio, 9 h; hits give low values; strain lacks LuxN and CqsS sensors; 0 = neutral-control median. activity change, % at 7.5 µM. 300,000 tested, 0.4% active. AID 2094, 2009; in the data active means activity change below about -75%, passing the limit was not always enough;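 further: luminescence divided by OD600 gain over 9 h not by final OD600 alone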
GSK3 alpha inh: blockers of GSK3A enzyme activity – biochemical, luminescence, cell-free homogeneous, HTS, primary screen. Glycogen synthase kinase-3 alpha (Homo sapiens), P49840. GSK-3 alpha kinase, ADP-Glo luminescence, 60 min. inhibition, % at 10 µM. 320,000 tested, 0.1% active. AID 2650, 2010;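 active means more than half of replicates show inhibition above 20%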;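 further: GST-tagged GSK-3 alpha with peptide substrate and 25 µM ATP; 0% = DMSO neutral wells and 100% = GW8510 positive control wells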
STK33 inh: inhibitors of purified STK33 kinase, primary screen, biochemical, ADP-Glo luminescence, homogeneous, cell-free; MBP phosphorylation; Serine/threonine-protein kinase 33 (Homo sapiens), Q9BYT3; AID 2661, 2010; 320,000 tested, 0.073% active; inhibition, % at 10 µM;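 active means inhibition at or above 25%, using the most active replicate where run in duplicate; inactive means inhibition below 25%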
GSK3beta inhib: human GSK3beta kinase inhibitors, primary screen, biochemical, cell-free homogeneous, HTS; Glycogen synthase kinase-3 beta (Homo sapiens), P49841; GST-GSK3beta kinase, ADP-Glo luminescence, 60 min; hits give low values; activity score (negative = inhibition), % at 10 µM; 300,000 tested, 0.038% active; AID 2097, 2009;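 active means more than half of replicate wells score below -50%, meaning over 50% inhibition versus plate controls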;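 further: 0% = median DMSO wells and -100% = median GW8510 positive control wells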
Target sequence (P49841 whole entry, looked up): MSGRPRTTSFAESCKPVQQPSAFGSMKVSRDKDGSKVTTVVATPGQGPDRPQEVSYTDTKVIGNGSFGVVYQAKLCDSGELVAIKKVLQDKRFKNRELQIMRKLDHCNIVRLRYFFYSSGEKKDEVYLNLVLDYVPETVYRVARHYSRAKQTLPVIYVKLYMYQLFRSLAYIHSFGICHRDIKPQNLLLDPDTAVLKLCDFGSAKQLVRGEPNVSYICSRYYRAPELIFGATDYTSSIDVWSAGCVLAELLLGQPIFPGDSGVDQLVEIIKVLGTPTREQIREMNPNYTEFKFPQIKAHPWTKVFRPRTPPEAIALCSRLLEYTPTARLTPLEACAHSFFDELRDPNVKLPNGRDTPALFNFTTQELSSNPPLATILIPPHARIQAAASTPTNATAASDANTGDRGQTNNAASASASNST
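Test system: GST-fused GSK3beta enzyme, cell-free | Quantity: 1.6 ng GST-GSK3beta enzyme per well | Reagent: 25 µM ATP with peptide substrate | Schedule: 60 min enzyme reaction, room temperature | Signal: Luminescent ADP-Glo measurement of ADP formed | Read-out basis: Score relative to plate controls | Control set: DMSO and 20 µM GW8510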
PolyA inhibitor: polyadenylation inhibitors in yeast reporter cells, primary screen, luminescence, S. cerevisiae; 300,000 tested, 0.02% active; activity score, % at 12 µM; S. cerevisiae SKY197-pL101 polyadenylation reporter, beta-gal luminescence; efflux-impaired pdr1/pdr3 knockout yeast; score 100 = 6 SD above DMSO;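 active means lowest replicate activity score at least 50, where 100 means six control SD above control mean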;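 further: yeast exposed to compound for 9 h at 30 °C; higher score means more reporter readthrough which indicates perturbed polyadenylation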
CR mimetic SO: reduction of superoxide in aged yeast, primary screen, HTS | S. cerevisiae aged cells, superoxide DHE fluorescence; hits give low values | 330,000 tested, 0.18% active | superoxide response (% of plate mean), % at 10 µM;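 active means superoxide response under a set limit, about three screen SD below normal, cut at about 65% in these data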;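 further: yeast aged for seven days with compound at 30 °C before DHE staining; 100% = average MFI of all compound-treated wells on the plate with controls excluded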
The depositor's hits bear a star; . = not tested or not shown.

SMILES	AI-2 QS modul	GSK3 alpha inh	STK33 inh	GSK3beta inhib	PolyA inhibitor	CR mimetic SO
C=CCOc1ccc(/C=C2\SC(=S)N(NS(=O)(=O)c3ccccc3)C2=O)cc1	-86*	-11	1	0	5	103
COc1ccc(-c2cc3nc(C)cc(C)n3n2)cc1	3	8	13	3	19	107
CCN=C1SC(CC(=O)NCc2ccccc2)C(=O)N1CC (stereo not given)	21	.	0	-2	7	112
O=C(COC(=O)c1n[nH]c2ccccc12)c1cccc(Br)c1	-92*	-2	-1	0	0	110
CC1CC(C)CN(CCCNC(=O)c2ccc3c(c2)NC(=O)CS3)C1 (stereo not given)	46	-1	0	1	15	84
Cc1ccc(C2(C)NC(=O)N(CC(=O)NCCC3=CCCCC3)C2=O)cc1 (stereo not given)	-74	2	-1	3	-15	109
CCN(CC)Cc1c(C(=O)N/N=C/c2cccs2)nnn1-c1nonc1N	10	76*	-1	-3	-1	95
COc1ccc(-c2nnc(Nc3ccc(CC(N)=O)cc3)c3ccccc23)cc1	16	0	1	1	17	100
O=C(Oc1c(-c2ccccc2)c(=O)n2c3c(cccc13)CC2)c1cccc([N+](=O)[O-])c1	-1	0	0	-2	67*	135
O=C(c1cccc([N+](=O)[O-])c1)N1CCN(c2cccc(Cl)c2)CC1	28	1	1	-2	-20	100
Cc1ccc(/C=N/Nc2ccc(C(=O)O)cc2)s1	-95*	3	2	-2	5	101
CN(C)/C=C/C(=O)c1ccc2noc(-c3cccc(F)c3)c2c1	12	3	35*	4	-3	97
COc1ccc(-c2onc3ccc(C(=O)/C=C/N(C)C)cc23)cc1	15	0	31*	-4	-9	93
O=[N+]([O-])c1cc(/C=N/O)ccc1Oc1ccccc1Cl	7	65*	4	-52*	-9	132
COC(=O)c1ccc(=O)c2nc3/c(=C/O)c(O)cc(=O)c3[nH]c12	.	1	0	.	.	45*
Cc1cccc(Nc2nc(NCCCN3CCOCC3)nc(N)c2[N+](=O)[O-])c1	16	75*	5	-74*	15	114
O=C(NCCOc1ccccc1)c1cc(C(=O)NCCOc2ccccc2)cc([N+](=O)[O-])c1	-97*	-1	0	-4	5	111
Cc1ccc(CC(=O)Nc2ccc(S(=O)(=O)Nc3ncccn3)cc2)cc1	-92*	-4	-2	4	12	100
CCc1c(C)c(C#N)c2nc3ccccc3n2c1NCc1ccccn1	24	81*	4	0	-7	88
CCN(CC(=O)Nc1c(F)cccc1F)C(=O)c1ccc2c(c1)S(=O)(=O)N=C1CCCCCN12	2	-3	1	1	-3	107
CC(=O)c1ccc(NC(=O)COC(=O)c2nc(Cl)ccc2Cl)cc1	-59	-7	-1	2	5	81
CN(C)/C=C/c1c([N+](=O)[O-])c2ccc(O)cc2n1-c1ccccc1	8	56*	-2	-56*	-6	93
CS(=O)(=O)c1ccc(Cl)c(NC(=O)CSc2n[nH]c(-c3cccs3)n2)c1	.	-2	1	.	.	99
Oc1ccccc1CNc1cccc2cccnc12	1	0	0	2	-5	99
CCOC(=O)NNc1ccc2nonc2c1[N+](=O)[O-]	-92*	3	0	-1	-17	143
Cc1ccc2nc(N3CCN(c4cccc(C)c4C)CC3)c3nnnn3c2c1	-2	-1	-3	-1	-6	94
O=C(CSc1ccc(-c2cccnc2)nn1)Nc1ccc(F)cc1F	-5	2	0	1	4	91
Cc1cc(C)cc(Nc2ccc3nonc3c2[N+](=O)[O-])c1	23	-3	0	9	9	110
CCCNC(=O)c1ccccc1NC(=O)c1ccccc1N(C)S(=O)(=O)c1ccc(C)cc1	7	.	.	1	16	.

Source: PubChem (several laboratories)
